# UBC9 SUMO inh = blocks human SUMOylation mediated by UBC9; P63279; HTRF SUMOylation assay, SAE1/SAE2 + UBC9, in vitro; inhibition, % at 35 µM; 0.36% of 290,000 active; AID 2006; in the data active = inhibition above about 50%, passing the limit was not always enough
# APOBEC3G inh = APOBEC3G (human) deaminase inhibition; inhibition, % at 20 µM; Q9HC16; recombinant A3G, ssDNA deamination FAM/TAMRA fluorescence; 0.28% of 330,000 active; AID 493012;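 active = inhibition of at least 40% at 20 µM, with no more than 30% in the related APOBEC3A deaminase screen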;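 note: plate controls were DMSO wells with A3G for no effect and wells lacking A3G enzyme for full effect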
# Target sequence (Q9HC16 whole entry, looked up): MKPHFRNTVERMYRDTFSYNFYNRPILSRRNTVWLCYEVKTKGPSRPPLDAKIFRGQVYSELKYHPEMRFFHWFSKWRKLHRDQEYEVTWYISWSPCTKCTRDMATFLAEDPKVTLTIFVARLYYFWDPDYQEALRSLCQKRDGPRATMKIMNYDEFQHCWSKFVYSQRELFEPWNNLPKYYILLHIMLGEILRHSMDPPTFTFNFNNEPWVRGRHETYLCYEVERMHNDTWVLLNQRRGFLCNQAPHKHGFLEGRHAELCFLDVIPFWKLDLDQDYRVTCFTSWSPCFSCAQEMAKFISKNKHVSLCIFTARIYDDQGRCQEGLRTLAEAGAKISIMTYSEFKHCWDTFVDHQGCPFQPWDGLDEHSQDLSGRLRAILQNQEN
# PfG6PD inh = PfG6PD (Plasmodium falciparum) enzyme inhibition; PfGluPho enzyme, NADPH resazurin-diaphorase fluorescence; AID 504690; 0.78% of 350,000 active; inhibition, % at 20 µM;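 active = inhibition reaching at least a set limit at 20 µM in the primary screen, cut at about 59% in these data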;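 note: 0% = DMSO wells with substrate and 100% = DMSO wells lacking glucose-6-phosphate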
# PfM18AAP inh = blocks P. falciparum M18 aspartyl aminopeptidase; recombinant PfM18AAP, H-Glu-NHMec fluorogenic cleavage; inhibition, % at 7.35 µM; 1.2% of 290,000 active;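 active = inhibition above the campaign mean inhibition over all tested compounds plus 3 SD, cut at about 28% in these data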;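 note: 0% = plate median of test compound wells and 100% = 2 mM ZnCl2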
# HKDC1 inhibitor = inhibitors of human hexokinase HKDC1; recombinant HKDC1, G6PDH/diaphorase resazurin coupled fluorescence; inhibition, % at 20 µM; 0.16% of 340,000 active; AID 493160;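 active = inhibition above about 35% when tested at 20 µM, limit read from the data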;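 note: plate controls were DMSO wells with enzyme for no effect and DMSO wells lacking enzyme for full effect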
#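 Test system: recombinant HKDC1 (HK5) hexokinase enzyme, produced in-house; Amount: enzyme 5 µg/mL final; Buffer or medium: Tris pH 8.0 buffer with MgCl2, Tween-20, BSA, BME; Reagent: glucose and ATP substrates; Doses: 20 µM test compound, 1% DMSO; Incubation: 90 min reaction incubation at room temperature, dark; Detection: resorufin fluorescence at 613 nm.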
# A3A deaminase = human APOBEC3A DNA deaminase inhibition; recombinant A3A, FAM/TAMRA ssDNA deamination fluorescence; P31941; inhibition, % at 20 µM; 0.41% of 330,000 active; AID 493011;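 active = at least 40% inhibition at 20 µM here, with at most 30% in a related deaminase screen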;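 note: plate controls were A3A with DMSO for no effect and wells lacking A3A enzyme for full effect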
# APOBEC3G confirm = APOBEC3G (human) deaminase inhibition, confirmed; inhibition, % at 20 µM; shares compounds with APOBEC3G inh; recombinant A3G ssDNA deaminase, UDG/FAM-TAMRA fluorescence; 72% of 890 active; AID 493152;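 active = inhibition reaching a set limit in any replicate at 20 µM, the limit being 80% of the first screen's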
# UDG ctr A3G = inhibits E. coli UDG, flagging false APOBEC3G inhibitors; shares compounds with APOBEC3G inh; UDG counterscreen, FAM/TAMRA oligo fluorescence; inhibition, % at 20 µM; 710 tested, under 10 active; AID 504715;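 active = compounds giving 40% or more inhibition at 20 µM in any one of the three replicates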;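 note: plate controls were DMSO wells with UDG and oligo for no effect and DMSO wells lacking both for full effect; inhibitors lower the FAM signal released by uracil excision and alkaline cleavage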
# Target sequence (P12295 whole entry, looked up): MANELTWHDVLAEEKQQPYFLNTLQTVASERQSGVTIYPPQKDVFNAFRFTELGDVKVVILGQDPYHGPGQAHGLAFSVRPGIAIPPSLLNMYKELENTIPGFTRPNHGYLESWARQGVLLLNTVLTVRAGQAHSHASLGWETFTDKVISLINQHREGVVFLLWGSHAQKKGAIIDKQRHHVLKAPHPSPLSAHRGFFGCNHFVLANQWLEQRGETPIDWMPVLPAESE
# The depositor's hits bear a star; . = no result given. Hits are enriched below; roughly 2.4% of the tested compounds scored in any of these assays.
SMILES,UBC9 SUMO inh,APOBEC3G inh,PfG6PD inh,PfM18AAP inh,HKDC1 inhibitor,A3A deaminase,APOBEC3G confirm,UDG ctr A3G
CNC(=S)N1N=C(c2ccc(Br)cc2)CC1c1ccc(N(C)C)cc1 (stereo unspecified),-8,-6,11,4,5,-6,.,.
CN1C2CCC1/C(=C\c1ccc(F)cc1)C(=O)/C2=C/c1ccc(F)cc1,-32,-10,4,-3,1,-4,.,.
COc1ccc(NC(=O)c2cc(F)cc(F)c2)cc1Cl,11,-5,0,7,-2,-2,.,.
NC(=S)N=Nc1ccc(NN=C(N)N)cc1,-13,45*,99*,67*,5,6,46*,.
O=C(NC(=Nc1nc2ccccc2o1)NC(=O)c1ccccc1)c1ccccc1,-9,-7,-8,1,-1,-5,.,.
C=C(C)C(=O)Nc1ccc2c(c1)OCCOCCOCCO2,11,78*,14,5,-4,20,86*,.
O=c1[nH]c(-c2ccncc2)nc2ccccc12,5,58*,58,8,-11,9,56*,-2
CCOc1ccc(C(=O)Nc2nnc(S(=O)(=O)N(C)Cc3ccco3)s2)cc1,4,1,-6,-14,-3,-1,.,.
S=c1[nH]nc(-c2ccco2)n1/N=C/c1cccs1,8,62*,16,22,-9,-1,81*,-2
CCCOC(=O)NC(CC)COC(=O)Nc1cccc(C)c1C (stereo unspecified),-18,-4,-8,-1,3,5,.,.
Oc1ccc(C(=S)N2CCN(c3cccc(Cl)c3)CC2)cc1,-23,40*,37,21,1,4,41*,-2
COc1ccccc1NS(=O)(=O)c1cc(N)ccc1N1CCCCC1,2,49*,51,4,-6,5,62*,0
Cc1cc(NC(=O)CCCC(=O)NCc2ccccc2)no1,-3,44*,3,-4,-13,0,0,.
CC(O)CC(C(=O)NNc1ccccc1)C(=O)NNc1ccccc1 (stereo unspecified),16,44*,-11,11,-3,-2,1,-3
O=[N+]([O-])c1ccc(Cl)c(/C=N/n2c(-c3cccnc3)n[nH]c2=S)c1,-12,48*,.,4,.,4,25,.
COc1cc(-c2nnn(CC#N)n2)ccc1OCc1ccccc1,13,1,4,3,0,2,.,.
O=[N+]([O-])c1cccc(/C=N/n2c(-c3cccnc3)n[nH]c2=S)c1,-1,69*,48,8,-8,1,74*,3
CCCC(C)c1nnc(NC(=O)CCS(=O)(=O)c2ccccc2)s1 (stereo unspecified),10,66*,75*,27,-16,13,56*,-4
Cc1ccccc1C(=O)NCC(=O)NNC(=S)NC(=O)c1ccccc1,-23,43*,3,26,-8,-1,16,-23
Cc1[nH]c(=O)[nH]c(=S)c1C(=O)Nc1ccc(Cl)c(Cl)c1,.,60*,38,.,-2,-1,74*,-6
O=S(=O)(Nc1nc2ccccc2nc1-[n+]1ccccc1)c1ccc(Cl)cc1,0,-4,10,-4,-4,2,.,.
CC(C)CC(COCc1ccc(F)cc1)N1CCN(C(=O)c2cccc(C(F)(F)F)c2)CCC1=O (stereo unspecified),15,-7,-1,-1,3,-3,.,.
NS(=O)(=O)c1ccc(CCNC(=O)CSc2ccc3ccccc3c2)cc1,2,0,20,6,4,5,.,.
CCCC(=O)NCCc1ccc(S(N)(=O)=O)cc1,-8,-5,5,3,-6,-1,.,.
Cc1c(Cl)c([N+](=O)[O-])nn1CC(=O)NCC(C)C,5,48*,-14,-16,-8,-1,-7,-1
SMILES,UBC9 SUMO inh,APOBEC3G inh,PfG6PD inh,PfM18AAP inh,HKDC1 inhibitor,A3A deaminase,APOBEC3G confirm,UDG ctr A3G
Cc1ccc(C(=O)OCC(=O)N2CCC(c3ccccc3)=N2)cc1,.,-1,-6,.,2,-1,.,.
CCCCC(=O)Nc1cccc(NC(=O)c2cccc([N+](=O)[O-])c2)c1,3,-5,18,-1,-3,0,.,.
C=C(C)C(=O)Nc1cccc(C2=NOC3(C2)C[C@@H](C(N)=O)N(C(=O)CCCCC)C3)c1 (stereo partly specified),12,86*,28,.,2,22,94*,-3
Cc1ccc(C(=O)NNC(=O)CSc2nnc3c(n2)[nH]c2ccc(F)cc23)cc1,41,56*,2,-2,7,18,64*,0
Cc1ccc(N/N=C2\CCS(=O)(=O)c3sccc32)cc1,7,45*,27,5,-1,-6,-6,-4
CCOc1ccc(N(CC(=O)OC)S(=O)(=O)c2ccc3c(c2)n(C)c(=O)c(=O)n3C)cc1,10,-3,14,4,7,-2,.,.
Cc1cccc(C(=O)OCC(=O)NCc2ccc3c(c2)OCO3)c1C,.,-3,14,.,-2,-2,.,.
CC(=O)NC(=S)NNC(=O)C(c1ccccc1)c1ccccc1,-25,46*,-9,-3,-10,2,41*,-4
Cc1ccc(Oc2ccc(/C=N/O)cn2)cc1,-6,61*,-9,-14,-5,-5,-1,-4
CC(/C=N/n1c(-c2n[nH]c3c2CCC3)n[nH]c1=S)=C\c1ccco1,18,55*,21,10,8,15,68*,-3
CCOC(=O)Cn1c(CN2CCN(C(=O)c3ccco3)CC2)nc2c1c(=O)n(C)c(=O)n2C,3,-5,-4,4,-2,-2,.,.
S=c1[nH]nc(-c2ccccc2)n1/N=C/c1cccs1,13,44*,33,-2,-4,1,58*,-3
Cc1cc(C)c(NC(=O)c2ccc(CN3CCc4ccccc4C3)cc2)c(C)c1,-4,-1,21,3,-5,2,.,.
Cc1cc(-c2n[nH]c(=S)n2/N=C/c2cccs2)n[nH]1,-11,60*,33,12,-6,-2,92*,-5
Cc1ccc(-n2nc3c(=S)[nH]nc(C)c3c2C)cc1,5,-3,9,-1,1,-20,.,.
COCCNC(=O)CSc1nccn1Cc1ccc2c(c1)OCO2,-2,-4,7,-2,-5,-7,.,.
COCCn1c(SCC(=O)N2CCCc3ccccc32)nc2c(c1=O)SC(C)C2 (stereo unspecified),-2,82*,7,-4,1,-1,-4,0
Cc1ccc(S(=O)(=O)Nc2cc3c(C(=O)O)c(C)oc3c3ccccc23)c(C)c1,16,-9,35,10,19,3,.,.
CC(=O)/C(=N/Nc1ccccc1C)N1CCOCC1,-16,41*,8,1,1,0,36*,0
O=[N+]([O-])c1ccc(O)c2cccnc12,19,-8,8,2,18,-4,.,.

# Screening data deposited in PubChem BioAssay by several laboratories.
